From ChEMBL document CHEMBL1147812 (J Med Chem, 2006)

Biological target: Neuronal acetylcholine receptor; alpha4/beta2 (Rattus norvegicus, UniProt P09483+P12390)
Test: Inhibition of [3H]cytisine binding to alpha4beta2 nACHR in Wistar rat cerebral cortical membrane
Outline: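 Male Wistar rat (150-250 g) cerebral cortex homogenized at 0-4 °C in 50 mM Tris HCl pH 7.4 with 120 mM NaCl, 5 mM KCl, 1 mM MgCl₂, 2.5 mM CaCl₂, then washed twice by centrifugation at 27 000g. Membranes incubated with test drug and 1 nM ³H-cytisine (final) for 90 min at 2 °C. Nonspecific binding defined with 100 µM (-)-nicotine. Bound label collected on GF/C filters and counted by liquid scintillation.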

Chain of Neuronal acetylcholine receptor; alpha4/beta2 (P09483 whole entry): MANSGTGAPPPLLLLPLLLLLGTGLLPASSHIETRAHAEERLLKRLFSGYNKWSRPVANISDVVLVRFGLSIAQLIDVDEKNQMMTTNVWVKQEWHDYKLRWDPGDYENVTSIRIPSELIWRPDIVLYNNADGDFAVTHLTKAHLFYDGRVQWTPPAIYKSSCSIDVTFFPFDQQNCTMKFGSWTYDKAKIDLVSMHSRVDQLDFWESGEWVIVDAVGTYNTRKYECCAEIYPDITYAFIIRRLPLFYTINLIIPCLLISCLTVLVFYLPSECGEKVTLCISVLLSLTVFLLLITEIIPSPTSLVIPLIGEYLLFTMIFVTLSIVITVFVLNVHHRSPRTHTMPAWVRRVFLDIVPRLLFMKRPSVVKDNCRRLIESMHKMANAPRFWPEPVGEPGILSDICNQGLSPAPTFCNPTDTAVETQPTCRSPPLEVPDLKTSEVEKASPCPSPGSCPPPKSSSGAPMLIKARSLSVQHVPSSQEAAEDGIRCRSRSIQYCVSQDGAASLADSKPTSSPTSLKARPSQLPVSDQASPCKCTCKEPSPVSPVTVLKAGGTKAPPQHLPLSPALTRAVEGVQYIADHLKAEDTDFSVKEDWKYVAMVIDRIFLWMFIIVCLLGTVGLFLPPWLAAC
Chain of Neuronal acetylcholine receptor; alpha4/beta2 (P12390 whole entry): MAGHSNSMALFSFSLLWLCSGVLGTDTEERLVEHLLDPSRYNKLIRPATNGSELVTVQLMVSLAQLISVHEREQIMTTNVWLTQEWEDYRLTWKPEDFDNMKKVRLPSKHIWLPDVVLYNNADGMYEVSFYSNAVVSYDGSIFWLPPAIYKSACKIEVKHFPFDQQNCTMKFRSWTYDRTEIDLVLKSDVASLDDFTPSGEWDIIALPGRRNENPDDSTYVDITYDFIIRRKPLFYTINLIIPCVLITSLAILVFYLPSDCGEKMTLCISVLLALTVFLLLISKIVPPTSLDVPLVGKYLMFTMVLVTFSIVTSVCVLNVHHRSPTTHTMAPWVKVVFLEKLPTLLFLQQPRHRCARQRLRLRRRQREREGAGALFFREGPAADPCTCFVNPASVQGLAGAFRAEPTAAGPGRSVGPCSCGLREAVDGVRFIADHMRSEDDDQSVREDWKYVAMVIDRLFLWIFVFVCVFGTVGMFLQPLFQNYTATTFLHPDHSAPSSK

Structure (SMILES)	IC50
C=COc1cc(N2CCCNCCC2)cnc1Br	0.38 nM
Clc1ncc(N2CCNCC2)cc1Br	230 nM
Clc1cc(N2CCCNCC2)cnc1Br	1.4 nM
Cc1ncc(N2CCNCC2)cc1Cl	520 nM
C/C=C\Oc1cncc(N2CCCNCC2)c1	1.3 nM
Clc1ncc(N2CCCNCC2)cc1Br	1.4 nM
Brc1ccc(N2CCNCC2)cn1	180 nM
CCOc1cncc(N2CCC3CCC(C2)N3)c1 (racemic)	6.5 nM
C#Cc1cncc(N2CCNCC2)c1	110 nM
Brc1cncc(N2CCCNCCC2)c1	2.8 nM
c1ncc(N2CCCNCC2)cc1C1CC1	5.8 nM
c1cncc(N2CCCNCCC2)c1	0.9 nM
COc1cncc(N2CCNCC2)c1	500 nM
COc1cncc(N2C3CCNCC2CC3)c1 (racemic)	10 nM
C=COc1cc(N2CCCNCC2)cnc1Br	0.64 nM
Brc1ccc(N2CCCNCCC2)cn1	0.45 nM
Clc1cncc(OC2CCCNC2)c1 (racemic)	240 nM
Clc1cncc(N2CCCNCCC2)c1	2 nM
C/C=C\Oc1cncc(N2C3CCNCC2CC3)c1 (racemic)	3.1 nM
C=COc1cncc(N2CCNCC2)c1	190 nM
C/C=C\Oc1cncc(N2CCC3CCC(C2)N3)c1 (racemic)	1.9 nM
Oc1cc(N2CCCNCC2)cnc1I	22 nM
